Eight compounds from ChEMBL document CHEMBL1122925 (J Med Chem, 1985) can be followed below.

As a reminder, the pIC50 is −log10 of the IC50, conventionally taken in molar units. Low readings indicate a high IC50, high ones a low IC50. In general, inhibition refers to the share of the control response that was lost under treatment. The low end stands for a response near the control, the high end for a response far below the control.

pIC50: −log10 of the molar value. “And” between values parts separate entries of the source, which are not always exact repeats. Identical values can stand only once. A value given as a limit tells only on which side of the number the result lay.

Assay [1] relates to Vero. Nature of the assay: The concentration required to inhibit the growth of viral plaques by 50% of control in plaque reduction assay. Conditions: Chlorocebus sabaeus. The assay is classed as functional, cell-based. The gist of the method: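 HSV-1 plaque-reduction assay, H29 strain for most values and Mac strain for some. IC50 is the concentration that inhibits viral plaque growth by 50% relative to controls.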

Assay [2] has as its system Thymidine kinase (Human herpesvirus 1). Nature of the assay: Ability (300 uM) to compete with 150 uM of [14C]ACV for binding sites on viral enzyme (HSV-1 TK). Conditions: Human alphaherpesvirus 1.
Assay [3] has the same test system. The assay can be described thus: Relative substrate velocity was evaluated by using HSV-1 TK assay. Conditions: Human alphaherpesvirus 1.
The test system is the same in assay [4]. Nature of the assay: Ability (300 uM) to compete with 150 uM of [14C]ACV for binding sites on viral enzyme, Mac strain (HSV-1 TK). Conditions: Human alphaherpesvirus 1.
Assay [5] deals with T1, Thymidine kinase (Human alphaherpesvirus 1) (UniProt Q9QNF7).
T1 sequence (whole entry): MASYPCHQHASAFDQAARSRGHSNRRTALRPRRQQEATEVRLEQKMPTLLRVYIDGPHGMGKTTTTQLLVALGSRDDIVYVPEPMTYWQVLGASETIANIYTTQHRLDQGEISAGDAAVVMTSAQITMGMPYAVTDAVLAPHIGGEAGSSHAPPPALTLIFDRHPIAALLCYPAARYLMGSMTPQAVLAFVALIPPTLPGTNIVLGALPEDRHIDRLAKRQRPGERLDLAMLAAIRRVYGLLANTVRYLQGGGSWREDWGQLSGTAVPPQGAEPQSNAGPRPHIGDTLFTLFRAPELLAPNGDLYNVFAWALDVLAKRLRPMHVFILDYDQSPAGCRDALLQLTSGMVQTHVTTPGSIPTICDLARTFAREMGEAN
Nature of the assay: Relative substrate velocity was evaluated by using HSV-1 TK assay.

The subject of assay [6] is Thymidine kinase (Human herpesvirus 1). The assay can be described thus: Relative substrate velocity was evaluated against Mac strain by using HSV-1 TK assay. Conditions: Human alphaherpesvirus 1.
Assay [7] concerns Vero. Nature of the assay: Zone of inhibition of plaque formation in vero cells inoculated with HSV-1 virus along with disks containing 50 ug of compound; 11-50 mm zone of inhibition. It is filed as functional, Chlorocebus sabaeus. An outline of the steps:
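HSV-1 plaque-inhibition test in Vero cells, H29 strain for most values and Mac strain for some. Disks carry 50 μg of test compound. The read-out is the diameter of the zone without plaque formation, and a zone of 11–50 mm is scored (+).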

In assay [8] the test system is Thymidine kinase (Human herpesvirus 1). Nature of the assay: Relative substrate velocity was evaluated against H29 strain by using HSV-1 TK assay. Conditions: Human alphaherpesvirus 1.
The test system is the same in assay [9]. The assay can be described thus: Ability (300 uM) to compete with 150 uM of [14C]ACV for binding sites on H29 strain viral enzyme (HSV-1 TK). The conditions noted are these: Human alphaherpesvirus 1.

Consider `NC(=O)c1ncn(COCCO)n1`, for which, in the assay on Vero [1], the negative-log IC50 (pIC50) is less than 3.70. In assay [2], this compound registered an inhibition of 0%.
The compound `Nc1nc(=O)ccn1COCCO` returned a Relative substrate velocity in assay [3] of less than 3%. The figures for the inhibition in assay [2] and in assay [4] were 0% and 7%, respectively.
Regarding `Nc1nc(O)c2ccn(COCCO)c2n1`, the Relative substrate velocity in assay [3] amounted to 3%. Besides, the inhibition in assay [4] is 6%.
In the assay on Vero [1], `Nc1nc2c(ncn2COCCO)c(=O)[nH]1` [ACYCLOVIR] had a negative-log IC50 (pIC50) of 7.00.
Compound `Nc1nc2c(cnn2COCCO)c(=O)[nH]1` came in with an inhibition in assay [2] of 0%.
For `Nc1nc(O)c2cc3ncn(COCCO)c3cc2n1`, the Relative substrate velocity in [5] is less than 3%. This compound also registered an inhibition in assay [2] of 24%.
In the case of `NC(=O)c1ncn(COCCO)c1N`, the inhibition in assay [2] was 1%.
Regarding `Nc1nc(O)c2nnn(COCCO)c2n1`, the pIC50 in the assay on Vero [1] is 3.89. The Relative substrate velocity in assay [6] was 5% and 9%; in assay [8], 9%. The compound also had a Zone of inhibition in the assay on Vero [7] of 11. The figures for the inhibition in [4] and in assay [9] were 23% and 27%, respectively.
